Experimental data as given in ChEMBL document CHEMBL2021883, “Amino acid, dipeptide and pseudodipeptide conjugates of ring-substituted 8-aminoquinolines: synthesis and evaluation of anti-infective, β-haematin inhibition and cytotoxic activities” (Eur J Med Chem, 2012).
In brackets after ≈: the same amount, converted by molar mass. Activity calls are given as the source filed them. Unless noted, the calls are words filed in the database; no cut-off is given here.

Legend:
Plasmodium falciparum [1] = experiment: Antimalarial activity against chloroquine-sensitive Plasmodium falciparum D6 assessed as plasmodial LDH activity; assay type: functional, organism-based
Vero = experiment: Cytotoxicity against african green monkey Vero cells upto 23.8 […] by neutral dye assay; assay type: cell-based, Chlorocebus sabaeus
In short: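 Vero monkey kidney cells were exposed to compound up to a highest concentration of 23.8, with viability read by neutral red uptake.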

[2] = Selectivity index, ratio of IC50 for african green monkey Vero cells to IC50 for chloroquine-resistant Plasmodium falciparum W2; assay type: toxicity, cell-based; settings: Vero cells versus Plasmodium falciparum W2, read-out: Ratio IC50
Staphylococcus aureus [3] = experiment: Antimicrobial activity against Staphylococcus aureus ATCC 29213 by CLSI method; assay type: functional, organism-based
[4] = Inhibition of beta-hematin formation; assay type: functional
Cryptococcus neoformans = experiment: Antifungal activity against Cryptococcus neoformans; assay type: functional, organism-based
In short: (§1)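 Yeasts and A. fumigatus were tested by broth microdilution following the NCCLS antifungal standards. The highest test concentration was 20.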

Candida albicans [5] = experiment: Antifungal activity against Candida albicans at 20 ug/ml; assay type: functional, organism-based
In short: (§2)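 Broth dilution antifungal testing followed the NCCLS reference method for yeasts, with 20 as the highest test concentration. MIC was the lowest concentration with no detectable growth. MFC was the lowest concentration killing the organism.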

Pseudomonas aeruginosa = experiment: Antimicrobial activity against Pseudomonas aeruginosa ATCC 27853 by CLSI method; assay type: functional, organism-based
In short: (§3)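 Antibacterial testing used CLSI/NCCLS broth dilution for aerobically growing bacteria, with 20 as the highest test concentration.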

Plasmodium berghei [6] = experiment: Antimalarial activity against Plasmodium berghei blood-schizont in mouse malaria model assessed as elimination of parasitemia at 10 mg/kg, po for 4 days for 4 days measured after 7 days; assay type: functional, organism-based; set-up: dose 10 mg/kg
In short: (§4)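 P. berghei-infected mice, 6 per group, received compound orally once daily for 4 days at 10, 25, 50 or 100 mg/kg/day. "Active" meant all treated animals were parasitaemia-negative up to D+7. "Curative" meant complete parasite elimination with survival to D+60. Outcomes were recorded as cured/total.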

[7] = tested on: Mycobacterium intracellulare; experiment: Antimicrobial activity against Mycobacterium intracellulare ATCC 23068 by Franzblau method; assay type: functional, organism-based
Leishmania donovani = experiment: Antileishmanial activity against Leishmania donovani promastigote by Alamar Blue assay; assay type: functional, organism-based
[8] = Selectivity index, ratio of IC50 for african green monkey Vero cells to IC50 for chloroquine-sensitive Plasmodium falciparum D6; assay type: toxicity, cell-based; settings: Vero cells versus Plasmodium falciparum D6, read-out: Ratio IC50
Escherichia coli [9] = experiment: Antimicrobial activity against Escherichia coli ATCC 35218 by CLSI method; assay type: functional, organism-based
Aspergillus fumigatus = experiment: Antifungal activity against Aspergillus fumigatus; assay type: functional, organism-based; in short: as §1
Staphylococcus aureus [10] = experiment: Antimicrobial activity against methicillin-resistant Staphylococcus aureus ATCC 43300 by CLSI method; assay type: functional, organism-based
Plasmodium berghei [11] = experiment: Antimalarial activity against Plasmodium berghei blood-schizont in mouse malaria model assessed as elimination of parasitemia at 25 mg/kg, po for 4 days for 4 days measured after 7 days; assay type: functional, organism-based; set-up: dose 25 mg/kg; in short: as §4
Plasmodium berghei [12] = experiment: Antimalarial activity against Plasmodium berghei blood-schizont in mouse malaria model assessed as elimination of parasitemia at 50 mg/kg, po for 4 days for 4 days measured after 7 days; assay type: functional, organism-based; set-up: dose 50 mg/kg; in short: as §4
Plasmodium berghei [13] = experiment: Antimalarial activity against Plasmodium berghei blood-schizont in mouse malaria model assessed as disease curative activity at 100 mg/kg, po after 60 days; assay type: functional; in short: as §4
Plasmodium falciparum [14] = experiment: Antimalarial activity against chloroquine-resistant Plasmodium falciparum W2 assessed as plasmodial LDH activity; assay type: functional, organism-based
Candida albicans [15] = experiment: Fungicidal activity against Candida albicans at 20 ug/ml; assay type: functional, organism-based; in short: as §2
Pichia kudriavzevii = experiment: Antifungal activity against Candida krusei; assay type: functional, organism-based; in short: as §1
Nakaseomyces glabratus = experiment: Antifungal activity against Candida glabrata; assay type: functional, organism-based; in short: as §1
Escherichia coli [16] = experiment: Antimicrobial activity against Escherichia coli ATCC 35218 at 20 ug/ml by CLSI method; assay type: functional, organism-based; in short: as §3
[17] = tested on: Mycobacterium intracellulare; experiment: Antimicrobial activity against Mycobacterium intracellulare ATCC 23068 at 20 ug/ml by Franzblau method; assay type: functional, organism-based
Escherichia coli [18] = experiment: Bactericidal activity against Escherichia coli ATCC 35218 at 20 ug/ml by CLSI method; assay type: functional, organism-based; in short: as §3
[19] = tested on: Mycobacterium intracellulare; experiment: Bactericidal activity against Mycobacterium intracellulare ATCC 23068 at 20 ug/ml by Franzblau method; assay type: functional, organism-based
Staphylococcus aureus [20] = experiment: Bactericidal activity against methicillin-resistant Staphylococcus aureus ATCC 43300 at 20 ug/ml by CLSI method; assay type: functional, organism-based
In short: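 MBC is the lowest concentration that kills the organism. 20 was the highest concentration tested.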

Staphylococcus aureus [21] = experiment: Antimicrobial activity against methicillin-resistant Staphylococcus aureus ATCC 43300 at 20 ug/ml by CLSI method; assay type: functional, organism-based
Plasmodium berghei [22] = experiment: Antimalarial activity against Plasmodium berghei blood-schizont in mouse malaria model assessed as elimination of parasitemia at 100 mg/kg, po for 4 days for 4 days measured after 7 days; assay type: functional, organism-based; set-up: dose 100 mg/kg; in short: as §4
Plasmodium berghei [23] = experiment: Antimalarial activity against Plasmodium berghei blood-schizont in mouse malaria model assessed as elimination of parasitemia at 100 mg/kg, po for 4 days for 4 days measured after 4 days; assay type: functional, organism-based; set-up: dose 100 mg/kg
[24] = Plasmodium falciparum, D6, read-out: IC50
[25] = Plasmodium falciparum, W2, read-out: IC50
[26] = Leishmania donovani, read-out: IC50

Compound	IC50 (Plasmodium falciparum [1]; [24]) [µg/mL]	IC50 (Vero)	selectivity ratio [2]	IC50 [4] [µM]	IC50 (Cryptococcus neoformans) [µg/mL]	MFC (Cryptococcus neoformans) [µg/mL]	MIC (Cryptococcus neoformans) [µg/mL]	Activity (Candida albicans [5])	Activity (Pseudomonas aeruginosa)	Activity [7]	IC50 (Leishmania donovani)	IC90 (Leishmania donovani)	selectivity ratio [8]	Activity (Escherichia coli [9])	Activity (Aspergillus fumigatus)	Activity (Staphylococcus aureus [10])	IC50 (Plasmodium falciparum [14]; [25]) [µg/mL]	Activity (Candida albicans [15])	Activity (Escherichia coli [16])	Activity (Escherichia coli [18])	also measured
COc1cc(NC(C)CCCNC(=O)[C@H](CCCCN)NC(=O)[C@@H](N)CCCCN)c2ncccc2c1 (stereo partly drawn)	2 (≈ 3.88 µM)	Non-toxic	> 8.5	618	7 (≈ 13.6 µM)	20 (≈ 38.8 µM)	10 (≈ 19.4 µM)	inactive	inactive	inactive	Not Active	inactive	> 11.9	inactive	inactive	inactive	2.8 (≈ 5.43 µM)	inactive			Activity (Staphylococcus aureus [3]): inactive; Activity (Plasmodium berghei [6]): Active; Activity (Plasmodium berghei [11]): Active; Activity (Plasmodium berghei [12]): Active; Activity (Plasmodium berghei [13]): 100%
COc1cc(NC(C)CCCNC(=O)[C@@H](CCCNC(=N)N)NC(=O)[C@H](N)CCCNC(=N)N)c2nc(C(C)(C)C)ccc2c1 (stereo partly drawn)		Non-toxic		> 1000	3.55 (≈ 5.65 µM)	10 (≈ 15.9 µM)	10 (≈ 15.9 µM)	inactive	inactive	inactive				inactive	inactive			inactive	inactive	inactive	IC50 (Plasmodium falciparum [1]): Not Active; IC50 (Pichia kudriavzevii): 7.08 µg/mL (≈ 11.3 µM); MFC (Pichia kudriavzevii): 10 µg/mL (≈ 15.9 µM); MIC (Pichia kudriavzevii): 10 µg/mL (≈ 15.9 µM); IC50 (Staphylococcus aureus [3]): 11.2 µg/mL (≈ 17.8 µM); MBC (Staphylococcus aureus [3]): 20 µg/mL (≈ 31.9 µM); MIC (Staphylococcus aureus [3]): 20 µg/mL (≈ 31.9 µM); IC90 (Leishmania donovani; Leishmania donovani): 34 µg/mL (≈ 54.2 µM); IC50 (Leishmania donovani; [26]): 20 µg/mL (≈ 31.9 µM); IC50 (Nakaseomyces glabratus): 12.4 µg/mL (≈ 19.8 µM); MFC (Nakaseomyces glabratus): 20 µg/mL (≈ 31.9 µM); MIC (Nakaseomyces glabratus): 20 µg/mL (≈ 31.9 µM); IC50 (Staphylococcus aureus [10]): 5.96 µg/mL (≈ 9.49 µM); MBC (Staphylococcus aureus [10]): 20 µg/mL (≈ 31.9 µM); MIC (Staphylococcus aureus [10]): 10 µg/mL (≈ 15.9 µM); Activity [17]: inactive; IC50 (Plasmodium falciparum [14]): Not Active; Activity [19]: inactive
COc1cc(NC(C)CCCNC(=O)C[C@H](NC(=O)[C@@H](N)CCCNC(=N)N)C(=O)O)c2nc(C(C)(C)C)ccc2c1 (stereo partly drawn)	3.3 (≈ 5.62 µM)	Non-toxic	> 8.5	115	15 (≈ 25.6 µM)	20 (≈ 34.1 µM)	20 (≈ 34.1 µM)	inactive	inactive	inactive	Not Active	inactive	> 7.2		inactive	inactive	2.8 (≈ 4.77 µM)	inactive	inactive	inactive	Activity (Staphylococcus aureus [20]): inactive; Activity (Staphylococcus aureus [21]): inactive; IC50 (Escherichia coli [9]): 15 µg/mL (≈ 25.6 µM); Activity [17]: inactive; Activity [19]: inactive
COc1cc(NC(C)CCCNC(=O)[C@@H](CCCN)NC(=O)[C@H](N)CCCN)c2nc(C(C)(C)C)ccc2c1 (stereo partly drawn)	4.76 (≈ 8.75 µM)	Non-toxic	> 7.21	39	3.5 (≈ 6.44 µM)	5 (≈ 9.2 µM)	5 (≈ 9.2 µM)	inactive	inactive				> 5	inactive	inactive	inactive	3.3 (≈ 6.07 µM)	inactive	inactive	inactive	Activity (Staphylococcus aureus [20]): inactive; Activity (Staphylococcus aureus [21]): inactive; IC50 [7]: 10 µg/mL (≈ 18.4 µM); MIC [7]: 20 µg/mL (≈ 36.8 µM); IC90 (Leishmania donovani; Leishmania donovani): 38 µg/mL (≈ 69.9 µM); IC50 (Leishmania donovani; [26]): 20 µg/mL (≈ 36.8 µM); Activity [19]: inactive
COc1cc(NC(C)CCCNC(=O)[C@@H](CCCCN)NC(=O)[C@H](N)CCCCN)c2nc(C(C)(C)C)ccc2c1 (stereo partly drawn)	4.76 (≈ 8.32 µM)	Non-toxic	> 8.5	> 1000	6.5 (≈ 11.4 µM)	10 (≈ 17.5 µM)	10 (≈ 17.5 µM)	inactive	inactive	inactive	Not Active	inactive	> 5	inactive	inactive	inactive	2.8 (≈ 4.9 µM)	inactive			Activity (Plasmodium berghei [22]): inactive; Activity (Staphylococcus aureus [3]): inactive; Activity (Plasmodium berghei [23]): inactive
